Experimental data as given in ChEMBL document CHEMBL1128502, “Aziridine analogs of [[trans-(epoxysuccinyl)-L-leucyl]amino]-4-guanidinobutane (E-64) as inhibitors of cysteine proteases” (J Med Chem, 1995).

Key:
[1] = biological target: T1, Papain (Carica papaya) (UniProt P00784); test: Second order rate constant for the inactivation of papain at pH 6.5 was reported
T1 sequence (whole entry): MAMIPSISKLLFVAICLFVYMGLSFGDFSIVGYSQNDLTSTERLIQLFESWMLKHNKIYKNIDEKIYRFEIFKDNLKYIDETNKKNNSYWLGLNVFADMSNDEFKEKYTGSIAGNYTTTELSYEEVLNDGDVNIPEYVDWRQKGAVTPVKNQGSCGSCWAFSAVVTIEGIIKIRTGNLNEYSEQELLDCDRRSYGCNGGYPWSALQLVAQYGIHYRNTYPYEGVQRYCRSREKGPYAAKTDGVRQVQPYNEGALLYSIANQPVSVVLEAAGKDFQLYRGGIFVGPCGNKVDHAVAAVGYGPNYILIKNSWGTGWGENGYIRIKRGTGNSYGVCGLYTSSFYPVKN
In short: (§1)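 Inactivation of cysteine protease was followed at 25 °C in 50 mM buffer with 0.2 M NaCl, 5 mM EDTA, 1 mM DTT and 10% acetonitrile. Buffers were citrate for pH 3.0–5.7, phosphate for pH 5.7–7.9 and borate for pH 7.9–9.0. The second-order constant kinac/Ki was obtained by the Tian and Tsou method.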

[2] = biological target: Procathepsin L (Homo sapiens) (UniProt P07711); test: Second order rate constant for the inactivation of cathepsin L at pH 5.5 was reported; in short: as §1
Sequence of Procathepsin L (Homo sapiens) (P07711 114-333 limits assumed): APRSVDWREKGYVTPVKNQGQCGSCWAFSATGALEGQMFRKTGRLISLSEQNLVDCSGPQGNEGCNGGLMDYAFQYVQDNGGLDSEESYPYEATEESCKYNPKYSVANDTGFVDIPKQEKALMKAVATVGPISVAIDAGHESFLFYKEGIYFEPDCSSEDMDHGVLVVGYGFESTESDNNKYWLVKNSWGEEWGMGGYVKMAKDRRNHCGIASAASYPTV

[3] = biological target: Cathepsin B (Rattus norvegicus) (UniProt P00787); test: Second order rate constant for the inactivation of cathepsin B at pH 6.0 was reported; No time dependent inhibition observed; in short: as §1
Sequence of Cathepsin B (Rattus norvegicus) (P00787 80-333 limits assumed): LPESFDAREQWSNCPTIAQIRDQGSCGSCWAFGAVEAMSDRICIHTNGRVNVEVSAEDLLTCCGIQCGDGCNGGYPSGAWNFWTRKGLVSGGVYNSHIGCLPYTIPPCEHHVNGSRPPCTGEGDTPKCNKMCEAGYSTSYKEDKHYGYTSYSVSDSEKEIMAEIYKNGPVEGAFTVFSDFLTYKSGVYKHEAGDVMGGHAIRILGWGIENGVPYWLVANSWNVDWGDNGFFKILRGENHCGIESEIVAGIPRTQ

[4] = biological target: T1, Papain (Carica papaya); test: Second order rate constant for the inactivation of papain at pH 6.5 was reported; No time dependent inhibition observed; in short: as §1
[5] = biological target: Procathepsin L (Homo sapiens) (UniProt P07711); test: Second order rate constant for the inactivation of cathepsin L at pH 6.5 was reported; in short: as §1
[6] = biological target: Cathepsin B (Rattus norvegicus) (UniProt P00787); test: Second order rate constant for the inactivation of cathepsin B at pH 6.0 was reported

SMILES | K inact/Ki [1] | K inact/Ki [2] | K inact/Ki [3] | K inact/Ki [4] | K inact/Ki [5] | K inact/Ki [6]
CC(C)CNC(=O)[C@@H]1N[C@@H]1C(=O)N[C@@H](CC(C)C)C(=O)N1CCC[C@H]1C(=O)O | 1.8 M⁻¹ s⁻¹ | 6.7 M⁻¹ s⁻¹ | No inhibition |  |  | 
CC(C)CNC(=O)[C@H]1N[C@H]1C(=O)O | 9.4 M⁻¹ s⁻¹ |  |  |  |  | 
CC(C)CNC(=O)[C@@H]1N[C@H]1C(=O)N[C@@H](CC(C)C)C(=O)N1CCC[C@H]1C(=O)O |  |  |  | No inhibition | 50 M⁻¹ s⁻¹ | 13 M⁻¹ s⁻¹
